This series is described as follows: Toxicity liver stage against HepG2, at 10uM. It is filed as cell-based. Details: test concentration 10 uM, cell line HepG2-A16-CD81EGFP. Conditions: human, HepG2-A16-CD81EGFP cells; read-out: INHIBITION
Summed up:
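Uninfected HepG2-A16-CD81EGFP cells, 3 × 10^3 per well, 1536-well, plated on prespotted compound at 10 μM final, parasite-free screening media added to match infected plates; puromycin 10 μM positive, DMSO 0.5% negative; run in parallel with 48 h PbLuc assay at 37 °C, 5% CO2; viability by CellTiter-Glo luminescence, normalized to controls.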
On to `Cc1cc(C)nc(N2CCCC2c2cccnc2)n1` (configuration not stated), for which the cytotoxicity at 10 µM came out at 0.997%.
The result for `CCCc1nc2c(c(C)c(C)n2CCN(C)C)c(N)c1CC` reads 12.9%.
The result for `O=C(Nc1ccc2c(c1)OCO2)c1ccc(N2CCCC2)nn1` reads 54.7%.
The result for `CCCS(=O)(=O)N1CCc2nc(N3CCOCC3)nc(N(C)C)c2C1` reads 15.5%; that for `O=C(COC1CCCC1)N1CC[C@H]2OCC[C@@]2(COCC2CC2)C1`, 1.52%; that for `CCOc1ccc(CN2CCC(c3ccn[nH]3)C2)cc1CO` (configuration not stated), 0.845%.
As for `Cc1noc(C)c1-c1cncc(C2CCCN2Cc2ccncc2)n1` (configuration not stated), the cytotoxicity at 10 µM is -7.98%.
The result for `Cc1noc(C)c1-c1cnc(CC2CCN(C(=O)c3cc[nH]n3)C2)cn1` (configuration not stated) reads 3.6%; that for `O=C(NCc1cccnc1-n1cncn1)c1cncc(Br)c1`, 10%; that for `CCN(CCNCc1ccc(C#N)cc1)C1CC1`, -6.54%.
With `CS(=O)(=O)N1CCO[C@@H]2CN(C(=O)C3CCOC3)CC[C@@H]2C1` (some centres not stated) the figure was -108%.
The result for `O=C1NCCO[C@H]2CN(C(=O)c3cccs3)CC[C@@H]12` reads -107%; that for `N#Cc1ccc(C(=O)N2CC[C@H]3[C@@H]2CCC(=O)N3c2ccccc2)cc1`, 3.99%; that for `CCN(C)C[C@@H]1CN(C(=O)c2cc(-c3ccc(F)cc3)n[nH]2)C[C@@H]1CO`, -26.4%.
On to `Cc1ccccc1CN1CCC(CNc2ncnc3c2CCNCC3)C1` (configuration not stated), for which the cytotoxicity at 10 µM is -7.13%.
With `CNC(=O)[C@@H]1C[C@@H](n2cc(-c3ccc(Cl)cc3)nn2)CN1` the figure was -3.95%.
With `COc1ccc(F)cc1CN1CCCn2nc(CNS(C)(=O)=O)cc2C1` the figure was 2.23%; with `CCCc1cc(=O)[nH]c(-c2cccc(CN3CCCCCC3)c2)n1`, -4.09%; with `CCn1c(C2CCCN(C(=O)C(C)(C)OC)C2)nn(CCN(C)C)c1=O` (configuration not stated), -1.94%.
For `O=S1(=O)C[C@@H]2[C@H](C1)N(Cc1ccoc1)CCN2Cc1ccncc1`, the cytotoxicity at 10 µM is -0.452%.
For the compound `Cc1nc(N)ncc1C(=O)N1CCCC(CCc2ccccc2F)C1` (configuration not stated), the cytotoxicity at 10 µM is -4.96%.
In the case of `COc1cccc(-c2noc(-c3ccc(NCCCO)nc3)n2)c1OC`, the cytotoxicity at 10 µM was -1.5%.
With `CCCc1cc(CNC(=O)Cc2cc(C)no2)on1` the figure was -1.04%.
In the case of `CN(C)c1ccc(CC(=O)N2C[C@H](C3CC3)[C@@H](N)C2)cc1`, the cytotoxicity at 10 µM is -3.97%.
The result for `Cc1cc(C)c2c(N3CCN(C(=O)N(C)C)CC3)ncnc2n1` reads -1.18%; that for `O=C(c1cnc(Cc2c(Cl)cccc2Cl)nc1O)N1CCNCC1`, -3.01%.
With `Cc1ccnc(N2CCN(Cc3ccccc3)CC(O)C2)c1` (configuration not stated) the figure was -1.88%; with `COCC(=O)N1CCC(C(=O)N(C)C(C)c2ccon2)CC1` (configuration not stated), 1.28%; with `CC(C)NC(=O)c1nc(Cn2c(C(F)(F)F)nc3ccccc32)no1`, 20.7%.
The result for `CN1C(=O)C2(CCN(C(=O)c3ccccc3)CC2)c2cccc(F)c21` reads 4.74%; that for `CCn1ncc2c1C(COC)N(C(=O)c1ccsc1)CC2` (configuration not stated), -101%.
In the case of `COc1ccc(CN2CCC3(CC2)CCN(c2cnn(C)c2)C3=O)cc1`, the cytotoxicity at 10 µM is -85.6%.
The result for `CCn1nnc2c1C(COCCN(C)C)CN(S(C)(=O)=O)C2` (configuration not stated) reads -2.69%; that for `c1cc(COC[C@]23COC[C@H]2CN(Cc2ccncc2)C3)ccn1`, -63.5%.
With `O=C(c1ccc(F)cc1)N1C[C@@H]2CCN(c3cccnc3)C[C@@H]2C1` the figure was -78.4%; with `Fc1ccc(CN2C[C@@H](OCc3ccccn3)[C@H]3COC[C@H]32)cc1`, -98.9%; with `O=C(CC1CCCC1)N1CC[C@H]2[C@H]1CCN2c1nncs1`, -3.43%.

The values are drawn from ChEMBL document CHEMBL4513216, “Probing the Open Global Health Chemical Diversity Library for Multistage-Active Starting Points for Next-Generation Antimalarials” (ACS Infect Dis, 2020).
